# According to ChEMBL document CHEMBL1833832, “The discovery of long-acting saligenin β₂ adrenergic receptor agonists incorporating a urea group” (Bioorg Med Chem, 2011):
# How the values were obtained:
# [1] = target: Beta-1 adrenergic receptor (Homo sapiens, UniProt P08588); assay: Agonist activity at human beta1 receptor expressed in CHO cells assessed as cAMP accumulation; type: functional, cell-based
# Liver microsomes = assay: Metabolic stability in human liver microsomes assessed as compound turn over ratio relative to verapamil; type: ADME, Microsome
# [2] = target: Beta-3 adrenergic receptor (Homo sapiens, UniProt P13945); assay: Agonist activity at human beta3 receptor expressed in CHO cells assessed as cAMP accumulation; type: functional, cell-based
# Chain of Beta-3 adrenergic receptor (P13945 whole entry): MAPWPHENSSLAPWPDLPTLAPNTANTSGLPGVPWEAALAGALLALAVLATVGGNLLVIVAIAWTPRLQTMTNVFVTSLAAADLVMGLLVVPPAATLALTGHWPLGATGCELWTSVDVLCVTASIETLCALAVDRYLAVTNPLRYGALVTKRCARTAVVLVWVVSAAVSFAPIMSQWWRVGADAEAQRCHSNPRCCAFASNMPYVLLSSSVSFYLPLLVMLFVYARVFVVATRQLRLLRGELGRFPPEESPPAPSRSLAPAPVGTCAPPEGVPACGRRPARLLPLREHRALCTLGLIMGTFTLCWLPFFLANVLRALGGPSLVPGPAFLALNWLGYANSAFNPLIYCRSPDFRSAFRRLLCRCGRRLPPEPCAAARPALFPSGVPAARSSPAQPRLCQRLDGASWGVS
# [3] = target: Beta-2 adrenergic receptor (Homo sapiens, UniProt P07550); assay: Agonist activity at human beta2 receptor expressed in CHO cells assessed as cAMP accumulation; type: functional, cell-based
# Chain of Beta-2 adrenergic receptor (Homo sapiens, UniProt P07550) (P07550 whole entry): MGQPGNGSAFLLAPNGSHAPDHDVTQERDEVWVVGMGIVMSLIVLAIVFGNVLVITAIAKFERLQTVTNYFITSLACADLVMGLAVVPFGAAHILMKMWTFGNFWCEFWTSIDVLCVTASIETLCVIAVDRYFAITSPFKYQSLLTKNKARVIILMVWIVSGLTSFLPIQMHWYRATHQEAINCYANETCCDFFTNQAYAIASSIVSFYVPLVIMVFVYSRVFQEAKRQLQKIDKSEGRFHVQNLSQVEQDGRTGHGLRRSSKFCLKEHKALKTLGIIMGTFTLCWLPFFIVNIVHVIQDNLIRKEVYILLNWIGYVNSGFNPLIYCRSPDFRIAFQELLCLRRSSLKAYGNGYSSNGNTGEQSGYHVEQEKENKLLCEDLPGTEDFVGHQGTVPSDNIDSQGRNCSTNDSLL
# [4] = Lipophilicity, log D of the compound at pH 6.4; type: physicochemical; details: buffer
# [5] = Oral bioavailability in dog; type: ADME, organism-based, Canis lupus familiaris; details: in vivo
# Procedure, shortened: (§1)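 Pharmacokinetics were run in male Han Wistar rat and Beagle dog, dosed intravenously and orally. Plasma clearance, steady-state volume of distribution, half-life and oral bioavailability were derived from the plasma profiles. Rat plasma samples were deconjugated before analysis.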
# Cavia porcellus [6] = assay: Bronchodilatory activity against histamine-induced bronchospasm in guinea pig assessed as time taken for 50% recovery of bronchospasm at EC90 administered via nebulizer; type: functional
# Procedure, shortened: (§2)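 In vivo guinea pig model with histamine-induced bronchospasm, measured in a plethysmograph chamber. Compound was given as a nebulised solution in dimethyl acetamide-saline vehicle. Potency is expressed as the EC90 nebuliser concentration.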
# Cavia porcellus [7] = organism: Cavia porcellus; assay: Bronchodilatory activity against electrically-stimulated contraction in guinea pig trachea assessed as onset time for bronchorelaxation activity; type: functional
# Procedure, shortened: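 Isolated guinea pig trachea strips were superfused and contracted electrically. Agonist was perfused until maximal relaxation was reached. Onset was taken as the time for an EC50 concentration to reach 50% of maximal relaxant effect. Minimum n = 2.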
# [8] = target: Beta-2 adrenergic receptor (Cavia porcellus, UniProt Q8K4Z4); assay: Agonist activity at beta2 adrenergic receptor in guinea pig tracheal strip assessed as inhibition of electrically-induced bronchocontractile response; type: functional, tissue-based, Trachea
# Chain of Beta-2 adrenergic receptor (Cavia porcellus, UniProt Q8K4Z4) (Q8K4Z4 whole entry): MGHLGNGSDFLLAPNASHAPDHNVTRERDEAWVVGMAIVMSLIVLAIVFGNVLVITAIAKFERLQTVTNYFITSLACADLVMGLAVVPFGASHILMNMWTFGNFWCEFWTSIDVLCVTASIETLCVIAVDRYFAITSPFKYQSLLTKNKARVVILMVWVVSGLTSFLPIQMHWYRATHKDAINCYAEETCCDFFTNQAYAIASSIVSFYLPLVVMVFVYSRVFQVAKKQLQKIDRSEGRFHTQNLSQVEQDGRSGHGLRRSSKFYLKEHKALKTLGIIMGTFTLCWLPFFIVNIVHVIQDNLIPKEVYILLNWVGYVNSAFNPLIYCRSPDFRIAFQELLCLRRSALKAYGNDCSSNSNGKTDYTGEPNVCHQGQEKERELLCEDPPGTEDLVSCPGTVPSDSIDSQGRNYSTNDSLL
# [9] = Oral bioavailability in Beagle dog at 0.25 mg/kg; details: in vivo
# Canis familiaris = assay: Liver blood flow in Beagle dog at 0.05 mg/kg, iv; details: in vivo
# [10] = Half life in Han Wistar rat at 0.25 mg/kg, iv; type: ADME, organism-based; design: dose 0.25 mg/kg, route intravenous; details: in vivo; procedure, shortened: as §1
# [11] = Oral bioavailability in Han Wistar rat at 2 mg/kg; type: ADME, organism-based; details: in vivo; procedure, shortened: as §1
# Rattus norvegicus = assay: Liver blood flow in Han Wistar rat at 0.25 mg/kg, iv; type: ADME, organism-based; design: dose 0.25 mg/kg, route intravenous; details: in vivo
# [12] = Volume of distribution at steady state in Han Wistar rat at 0.25 mg/kg, iv; type: ADME, organism-based; design: dose 0.25 mg/kg, route intravenous; details: in vivo, read-out: Vdss; procedure, shortened: as §1
# [13] = Half life in Beagle dog at 0.05 mg/kg, iv; details: in vivo
# [14] = Plasma clearance in Han Wistar rat at 0.25 mg/kg, iv; type: ADME, organism-based; design: dose 0.25 mg/kg, route intravenous; procedure, shortened: as §1
# Cavia porcellus [15] = assay: Bronchodilatory activity against histamine-induced bronchospasm in guinea pig assessed as time taken for 50% recovery of bronchospasm at 10 times EC90 administered via nebulizer; type: functional; procedure, shortened: as §2
# [16] = Plasma clearance in Beagle dog at 0.05 mg/kg, iv
# [17] = Volume of distribution at steady state in Beagle dog at 0.05 mg/kg, iv; details: in vivo, read-out: Vdss
# Cavia porcellus [18] = organism: Cavia porcellus; assay: Bronchodilatory activity against histamine-induced bronchospasm in the guinea pig; type: functional; procedure, shortened: as §2
# [19] = AUC in Han Wistar rat at 2 mg/kg, po; type: ADME, organism-based; design: dose 2 mg/kg, route oral; details: plasma
# Procedure, shortened: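 Oral absorption in rat was measured as AUC using a deconjugated HPV model.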
# Chain of Beta-1 adrenergic receptor (P08588 whole entry): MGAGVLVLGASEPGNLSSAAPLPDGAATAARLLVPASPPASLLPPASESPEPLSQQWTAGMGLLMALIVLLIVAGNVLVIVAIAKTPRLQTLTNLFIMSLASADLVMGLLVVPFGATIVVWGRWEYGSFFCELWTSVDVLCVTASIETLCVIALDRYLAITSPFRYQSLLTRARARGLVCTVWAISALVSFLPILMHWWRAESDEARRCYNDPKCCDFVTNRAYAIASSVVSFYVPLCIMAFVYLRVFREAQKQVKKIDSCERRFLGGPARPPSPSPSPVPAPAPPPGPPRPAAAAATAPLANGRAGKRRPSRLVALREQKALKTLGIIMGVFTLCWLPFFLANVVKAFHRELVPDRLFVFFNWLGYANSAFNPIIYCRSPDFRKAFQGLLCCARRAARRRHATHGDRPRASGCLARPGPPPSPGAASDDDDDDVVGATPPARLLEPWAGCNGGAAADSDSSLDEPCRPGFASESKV
Structure (SMILES),EC50 [1] [nM],fold change (FC) (Liver microsomes),EC50 [2] [nM],EC50 [3] [nM],logD [4],Time (Cavia porcellus [7]) [min],EC50 [8] [nM],further results
CC(=O)O.CCNC(=O)Nc1ccc(CCCCOCCCCCCNC[C@H](O)c2ccc(O)c(CO)c2)cc1,31.6,1.37,12.6,0.501,–,–,–,–
OCc1cc(C(O)CNCCCCCCOCCCCc2ccccc2)ccc1O (configuration not stated) [SALMETEROL],–,–,–,–,1.06,–,–,bioavailability [5]: 66%; Time (Cavia porcellus [6]): 8 h
O=C(CNC(=O)Nc1cccc(CCCCOCCCCCCNC[C@H](O)c2ccc(O)c(CO)c2)c1)NC1CCCC1,10,–,12.6,0.316,–,–,–,–
CC(=O)O.NC(=O)Nc1cc(CCCCOCCCCCCNC[C@H](O)c2ccc(O)c(CO)c2)cc(C(F)(F)F)c1,50.1,1.34,25.1,1,–,–,–,–
CC(=O)O.NC(=O)NCc1cccc(CCCCOCCCCCCNC[C@H](O)c2ccc(O)c(CO)c2)c1,7.94,1.64,15.8,0.501,–,–,–,–
CC(=O)O.O=C(Nc1cccc(CCCCOCCCCCCNC[C@H](O)c2ccc(O)c(CO)c2)c1)NC1CCCCC1,7.94,2.18,2.51,1,–,–,–,–
NC(=O)CNC(=O)Nc1cccc(CCCCOCCCCCCNC[C@H](O)c2ccc(O)c(CO)c2)c1.O=CO,31.6,–,100,0.251,-0.78,9,0.251,–
CC(=O)O.NC(=O)Nc1cccc(CCCCOCCCCCCNC[C@H](O)c2ccc(O)c(CO)c2)c1,63.1,0.97,7.94,0.794,-0.28,13.5,2.51,–
CC(=O)O.CCNC(=O)Nc1cccc(CCCCOCCCCCCNC[C@H](O)c2ccc(O)c(CO)c2)c1,31.6,0.81,158,1,0.5,15,1.26,–
CC(=O)O.CCNC(=O)NCc1cccc(CCCCOCCCCCCNC[C@H](O)c2ccc(O)c(CO)c2)c1,31.6,0.72,31.6,0.631,–,–,–,–
CC(=O)O.Cc1cc(CCCCOCCCCCCNC[C@H](O)c2ccc(O)c(CO)c2)cc(NC(N)=O)c1,39.8,1.17,39.8,0.158,0.2,10,1.58,bioavailability [9]: 6%; QH (Canis familiaris): < 67%; half-life [10]: 54 min; bioavailability [11]: < 5%; QH (Rattus norvegicus): 100%; Vd [12]: 2 L/kg; half-life [13]: 60 min; clearance [14]: 83 mL/min/kg; Time (Cavia porcellus [15]): 18 h; clearance [16]: 6 mL/min/kg; Vd [17]: 0.55 L/kg; EC90 (Cavia porcellus [18]): 10000 nM; AUC [19]: 80.2 ng·h/mL; Time (Cavia porcellus [6]): 7 h
